# Shown are actives, neighbours in structure and some others; about 3.5% of the full set was active somewhere.
# RGS4 block = inhibitors of human RGS4; P49798; HEK293 M3R/RGS4 inducible, Fluo-4 calcium flux; hits give high values; triggered by carbachol at its EC20; B-score at 10 µM; actives 0.45% (n = 310,000);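 active means B-score, a plate-corrected calcium signal, over three deviations above library mean, with baseline fluorescence within five deviations of library mean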;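 further: RGS4 expression induced by doxycycline in cells with stable M3 receptor; B-score is computed from the integrated fluorescence ratio over baseline after carbachol; higher B-score means a larger calcium signal and so more RGS4 inhibition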
# Target sequence (P49798 whole entry, looked up): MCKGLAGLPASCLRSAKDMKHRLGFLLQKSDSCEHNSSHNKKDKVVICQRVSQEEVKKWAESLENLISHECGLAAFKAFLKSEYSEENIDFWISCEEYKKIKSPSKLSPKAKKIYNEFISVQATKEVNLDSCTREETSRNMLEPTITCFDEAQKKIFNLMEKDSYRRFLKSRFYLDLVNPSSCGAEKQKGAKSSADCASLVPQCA
# MrgX1 PAM = allosterically activates human MrgX1 receptor signaling. AID 588675. actives 0.63% (n = 310,000). B-score at 10 µM. MrgX1-HEK293, Fluo-4 calcium flux, FDSS; hits give high values;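 active means plate-corrected calcium response at least 3 library SD above typical, normal starting fluorescence, not activating the receptor alone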;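 further: compound read alongside a low EC10 to EC30 dose of BAM8-22 agonist; peak minus trough fluorescence over baseline measured at the second addition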
# Target sequence (Q96LB2 whole entry, looked up): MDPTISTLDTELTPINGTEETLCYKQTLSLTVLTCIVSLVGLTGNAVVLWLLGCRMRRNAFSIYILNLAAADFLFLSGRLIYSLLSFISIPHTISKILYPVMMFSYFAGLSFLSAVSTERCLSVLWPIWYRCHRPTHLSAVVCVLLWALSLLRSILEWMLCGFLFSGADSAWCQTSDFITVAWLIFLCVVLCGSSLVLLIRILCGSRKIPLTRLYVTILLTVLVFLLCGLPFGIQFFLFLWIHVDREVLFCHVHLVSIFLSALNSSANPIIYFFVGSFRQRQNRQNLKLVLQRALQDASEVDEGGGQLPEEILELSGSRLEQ
# MrgX1 agonist = activates human MrgX1 receptor signaling; Q96LB2; MrgX1-HEK293 cells, Fluo-4 calcium fluorescence, agonist mode; hits give high values; B-score at 10 µM; actives 0.44% (n = 310,000); AID 588627;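 active means calcium response B-score plate-corrected fluorescence ratio at least 3 library SD, with starting fluorescence B-score inside 5 SD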
#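 Material: MrgX1-expressing HEK293 cells / Dosing: compound as first of three additions / Incubation: overnight seeding, then 1 h dark dye loading / Signal: Fluo-4 NW calcium fluorescence / Evaluation: B-scored fluorescence response ratio / Benchmarks: positive and negative control wells on each plate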
# MrgX1 antag = human MrgX1 receptor antagonism, primary screen; B-score at 10 µM; MRGX1-HEK293 calcium flux, Fluo-4, BAM8-22 antagonism; hits give low values; AID 588676; actives 1.3% (n = 310,000);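 active means calcium-response B-score plate-corrected more than 3 library SD below zero, starting fluorescence within 5 deviations, no agonist response on first addition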;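 further: peak minus trough fluorescence over baseline after final BAM8-22 challenge near maximal dose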
# RGS4 pot = potentiators or activators of RGS4 | HEK293 M3R/inducible RGS4, carbachol calcium flux Fluo4; hits give low values | B-score at 10 µM | actives 0.92% (n = 310,000) | AID 463111;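 active means B-score of the integrated calcium signal more than 4 SD below the library mean, with starting fluorescence not abnormally high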;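 further: negative B-score means reduced calcium response which marks RGS4 activation or potentiation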
#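 Test system: HEK293 cells with stable M3R and inducible RGS4; also added: carbachol at ECmax as muscarinic agonist stimulus; schedule: dye loading 30 min 37 °C, buffer rest 30 min RT; technique: kinetic calcium fluorescence imaging with Fluo4-AM dye, 2 µM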
# RGS4 block valid = validation of RGS4 inhibitors. calcium response, % at 10 µM. shares compounds with RGS4 block. actives 65% (n = 1,700). HEK293 M3R/RGS4, carbachol calcium Fluo-4 fluorescence; carbachol added at its EC20; 0 = buffer wells, 100 = carbachol control. AID 492999;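 active means duplicate-averaged calcium response above the buffer-only control mean plus 5 SD of those controls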;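 further: integrated fluorescence ratio F max minus min over baseline F0; higher response in RGS4-induced cells means RGS4 inhibition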
# RGS4 uninduced = counter-screen for RGS4 inhibitors: effect in non-induced cells | actives 20% (n = 1,900) | shares compounds with RGS4 block | HEK293 M3R non-induced, carbachol calcium Fluo-4; submaximal (EC20) carbachol stimulus; buffer wells 0%, carbachol control wells 100% | activity (percent), % at 10 µM | AID 493000; call rule not given here;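 further: RGS4 induction absent so cells express M3R without RGS4; higher means more calcium signal and flags a non-specific hit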
# M3R basal Ca ctr = signal in non-induced cells without carbachol, RGS4 inhibitor counter-screen; actives 22% (n = 1,900); shares compounds with RGS4 block; HEK293 M3R/RGS4 non-induced, Fluo-4 calcium, no carbachol; normalised: buffer wells 0%, carbachol wells 100%; calcium response (agonist-mode artifact), % at 10 µM; AID 493001;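 active means duplicate-averaged calcium rise in uninduced cells above buffer wells' mean plus 5 SD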
# * hit, by the source's call; i = inactive; nt = no result shown.
SMILES,RGS4 block,MrgX1 PAM,MrgX1 agonist,MrgX1 antag,RGS4 pot,RGS4 block valid,RGS4 uninduced,M3R basal Ca ctr
Cc1cc(C)cc(-n2c3nc4ccccc4nc3c3c(=O)n(Cc4ccco4)cnc32)c1,5.87*,i,i,i,i,11.5%*,i,15.0%*
N#Cc1c(-c2ccco2)cc(-c2ccc(F)cc2)nc1N,6.32*,i,i,i,i,7.0%*,i,24.5%*
COc1ccc(-c2cn(-c3ccc(C)cc3C)c(=O)[nH]2)cc1OC,i,i,i,i,i,nt,nt,nt
COc1ccc(S(=O)(=O)Cc2ccc(C(=O)NC3CCCCCC3)o2)cc1,i,i,i,i,i,nt,nt,nt
Cc1onc(-c2ccccc2)c1NC(=O)N(CCC#N)Cc1ccccc1,6.29*,i,i,i,i,i,i,i
CCn1c(=O)c2cc(C(=O)N(C)c3ccc(OC)cc3OC)sc2c2ccccc21,i,i,i,i,i,nt,nt,nt
Cc1c(Cc2ccccc2)c(=O)oc2cc(O)cc(O)c12,5.5*,i,i,i,i,10.0%*,i,i
CC(C)c1ccc(OCCCCN2CCCCC2)cc1,i,i,i,i,i,nt,nt,nt
COc1cc(/C=C2/S/C(=N/S(=O)(=O)Cc3ccccc3)NC2=O)c([N+](=O)[O-])cc1OC,i,i,i,i,i,i,i,i
COC(=O)c1cc(=O)n(CCc2ccc(OC)cc2)c(=Nc2ccc(F)c(Cl)c2)s1,i,i,i,i,i,i,i,19.0%*
O=C1NC(c2ccc(-c3ccccc3[N+](=O)[O-])o2)C(C(=O)c2ccccc2)C(O)(C(F)(F)F)N1 (stereo not given),i,i,i,i,i,i,i,i
Cc1ccc(OCC(=O)NNC(=O)c2ccccc2OCc2c(C)noc2C)cc1,i,i,i,i,i,nt,nt,nt
CN(c1ccccc1)c1ccc(/C=C/[N+](=O)[O-])cc1,6.08*,i,i,i,i,32.5%*,i,108.0%*
CCOC(=O)[C@@H]1[C@H]2COc3ccccc3[C@@H]2N2C(=O)N(c3ccc(C(F)(F)F)cc3)C(=O)[C@]12C,i,i,i,i,i,i,i,i
Cc1cc(C(=O)N2CCCC(Nc3ccc(C(C)C)cc3)C2)nn1C (stereo not given),i,i,i,i,i,nt,nt,nt
COc1ccc(OCCNC(=O)c2ccc(C)cc2)cc1,i,i,i,i,i,nt,nt,nt
O=C1N=c2ccccc2=C1c1c(O)n(-c2cccc(F)c2)[nH]c1=O,6.99*,i,i,i,i,21.0%*,i,i
CCCN1CCC(Oc2cccc(C(=O)NCCc3ccccc3)c2)CC1,i,i,i,i,i,nt,nt,nt
Cc1cccn2c(=O)c3cc(C(=O)NCc4ccco4)c(=N)n(CCc4ccccc4)c3nc12,nt,i,i,i,nt,nt,nt,nt
Cc1ccc(OCC(O)Cn2c3ccccc3c3ccccc32)cc1 (stereo not given),i,i,i,i,i,nt,nt,nt
Cc1ccc(C(=O)/C=C/C(=O)O)cc1,15.9*,i,i,i,i,64.5%*,43.5%*,14.5%*
COc1ccc(-c2oc(NC(=O)CCl)c(C#N)c2-c2ccc(OC)cc2)cc1,11.1*,i,i,i,i,58.5%*,i,i
CCN(Cc1ccccc1)C(=O)c1ccc(Cl)cc1[N+](=O)[O-],i,i,i,i,i,nt,nt,nt
CCN(CCCNC(=O)C1CCN(S(=O)(=O)c2cnc[nH]2)CC1)c1cccc(C)c1,i,i,i,i,i,nt,nt,nt
CN(C)S(=O)(=O)N1CCN(CC(O)COc2ccc(-c3ccccc3)cc2)CC1 (stereo not given),i,i,i,i,i,nt,nt,nt
SMILES,RGS4 block,MrgX1 PAM,MrgX1 agonist,MrgX1 antag,RGS4 pot,RGS4 block valid,RGS4 uninduced,M3R basal Ca ctr
CCOc1cccc(C2C(C(=O)c3ccc(C)o3)=C(O)C(=O)N2Cc2ccccc2)c1 (stereo not given),4.71*,nt,nt,nt,i,16.5%*,i,i
O=S(=O)(Nc1ccc(O)c2ccccc12)c1cccs1,8.05*,i,i,i,i,37.0%*,i,i
COc1ccc(/C=C/C(=O)OCC(=O)c2ccc3c(c2)NC(=O)CO3)c(OC)c1,i,i,i,i,i,nt,nt,nt
CCOC(=O)c1ccc(N=c2sc(C(=O)OC)cc(=O)n2CCCN2CCOCC2)cc1,i,i,i,i,i,nt,nt,nt
CCc1ccc(N2CC(C(=O)N/N=C/c3cc([N+](=O)[O-])ccc3O)CC2=O)cc1 (stereo not given),i,i,i,i,i,nt,57.0%*,i
O=C(NCCc1ccc(F)cc1)Nc1ccc([N+](=O)[O-])cc1,i,i,i,i,i,nt,nt,nt
Cc1ccc(NC(=O)C(C)Sc2nnc(C)n2CC2CCCO2)cc1 (stereo not given),4.71*,nt,nt,nt,i,5.0%*,i,i
O=C(NNc1cc(Cl)ccc1Cl)C1CCC1,i,i,i,i,i,nt,nt,nt
COc1cc(/C=C2\S/C(=N/S(=O)(=O)Cc3ccccc3)NC2=O)c([N+](=O)[O-])cc1OC,i,i,i,i,i,i,i,i
O=C1NN(c2ccccc2)C(=O)/C1=C\c1ccc2c(c1)OCO2,7.68*,i,i,i,i,i,i,i
COC(=O)c1c(NC(=O)CC2SC(N)=NC2=O)sc2c1CCC(C)C2 (stereo not given),i,i,i,i,i,nt,i,i
COc1ccc(Cl)cc1NC(=O)c1cc(-c2ccccc2O)n[nH]1,5.49*,i,i,i,i,5.0%*,i,i
CC(=O)C1=C(C)OC(N)=C(C#N)C1c1cccc([N+](=O)[O-])c1 (stereo not given),7.18*,i,i,i,i,i,i,i
CCCCOC(=O)Cn1c(=O)n(CC(=O)OCCCC)c2ccccc21,i,i,i,i,i,nt,nt,nt
O=C(NCCCO)c1nnc(Cc2c(F)cccc2Cl)o1,i,i,i,i,i,nt,nt,nt
Cc1sc(NC(=O)C2CSC3(C)CCC(=O)N23)nc1-c1ccc(F)cc1 (stereo not given),i,i,i,i,i,nt,nt,nt
